Experimental data reported in ChEMBL document CHEMBL1250542, “Synthesis and biological evaluation of a series of aromatic bisphosphonates” (Bioorg Med Chem, 2010).
Calls of active or inactive are those of the source. No cut-off for these calls is given here.

Key:
[1] = molecular target: T1, Geranylgeranyl pyrophosphate synthase (Homo sapiens) (UniProt O95749); experiment: Inhibition of GST-tagged human recombinant GGDPS expressed in BL21 gold bacteria at 10 uM by liquid scintillation counting
T1 sequence (whole entry): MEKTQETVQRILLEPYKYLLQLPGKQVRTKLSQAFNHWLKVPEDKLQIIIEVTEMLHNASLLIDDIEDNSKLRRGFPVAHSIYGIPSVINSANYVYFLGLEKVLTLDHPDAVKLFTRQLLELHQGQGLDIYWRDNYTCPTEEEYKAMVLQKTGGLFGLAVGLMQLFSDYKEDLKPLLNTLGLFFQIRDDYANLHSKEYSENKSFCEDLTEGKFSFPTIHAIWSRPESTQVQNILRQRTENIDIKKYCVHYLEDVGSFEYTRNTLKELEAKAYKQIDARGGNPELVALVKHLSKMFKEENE
Outline: (§1)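 Purified recombinant human GGDPS in buffer containing 0.5 mM MgCl₂ and 0.5 mM ZnCl₂ was preincubated with compounds for 10 min. Reactions were started with ¹⁴C-IPP plus FPP and run for 1 h at 37 °C. Products were extracted into water-saturated butanol, washed twice with saturated water, and counted by liquid scintillation. Data are from a single-concentration screen and concentration–response curves with IC₅₀ extrapolated, mean SD, n = 2.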

K562 [2] = experiment: Inhibition of GGTase1 in human K562 cells assessed as reduction of Rap1a protein geranylgeranylation at 50 uM after 48 hrs by Western blotting; assay type: cell-based
Outline: (§2)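 Prenylation in intact cells: K562 cells at 5 × 10⁵ cells/mL were incubated with compounds or lovastatin for 48 h, as a single-concentration screen or a concentration series. Lysates were made in 2% SDS/66 mM Tris and protein was measured by BCA. Samples were resolved on 12% and 15% gels, transferred to PVDF, and probed for pan-Ras, Rap1a or Rab6, with α-tubulin as reference. Detection was by ECL.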

[3] = molecular target: T2, Geranylgeranyl pyrophosphate synthase (Homo sapiens, UniProt O95749); experiment: Inhibition of GST-tagged human recombinant GGDPS expressed in BL21 gold bacteria by liquid scintillation counting; outline: as §1
T2 sequence (O95749 whole entry): T1 sequence (whole entry)

[4] = molecular target: T1, Geranylgeranyl pyrophosphate synthase (Homo sapiens); experiment: Inhibition of GGDPS in human K562 cells assessed as reduction Rap1a protein geranylgeranylation after 48 hrs by Western blotting in presence GGPP; assay type: cell-based
Outline: (§3)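 Add-back assay: K562 cells at 5 × 10⁵ cells/mL were exposed for 48 h to compounds, or to lovastatin, with or without exogenous mevalonate, FPP or GGPP. Lysates were made in 2% SDS/66 mM Tris and protein was measured by BCA. Samples were run on 12% and 15% SDS gels, transferred to PVDF, and immunoblotted for pan-Ras, Rap1a or Rab6, with α-tubulin as reference. Detection was by ECL.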

K562 [5] = experiment: Anticancer activity against human K562 cells assessed as inhibition of DNA synthesis by [3H]thymidine incorporation assay; assay type: functional, cell-based
Outline: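 [³H]thymidine (3.75 Ci/mmol in media) was added at 44 or 68 h. At 48 or 72 h, cells were harvested onto glass microfiber paper and incorporated label was scintillation counted. Proliferation is expressed as % of untreated cells, mean S.E., n = 4.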

K562 [6] = experiment: Inhibition in human K562 cells assessed as reduction of RAB6 protein geranylgeranylation after 48 hrs by Western blotting
[7] = molecular target: T3, Farnesyl pyrophosphate synthase (Homo sapiens) (UniProt P14324); experiment: Inhibition of FDPS in human K562 cells assessed as reduction of Ras protein farnesylation after 48 hrs by Western blotting; assay type: cell-based; outline: as §2
T3 sequence (whole entry): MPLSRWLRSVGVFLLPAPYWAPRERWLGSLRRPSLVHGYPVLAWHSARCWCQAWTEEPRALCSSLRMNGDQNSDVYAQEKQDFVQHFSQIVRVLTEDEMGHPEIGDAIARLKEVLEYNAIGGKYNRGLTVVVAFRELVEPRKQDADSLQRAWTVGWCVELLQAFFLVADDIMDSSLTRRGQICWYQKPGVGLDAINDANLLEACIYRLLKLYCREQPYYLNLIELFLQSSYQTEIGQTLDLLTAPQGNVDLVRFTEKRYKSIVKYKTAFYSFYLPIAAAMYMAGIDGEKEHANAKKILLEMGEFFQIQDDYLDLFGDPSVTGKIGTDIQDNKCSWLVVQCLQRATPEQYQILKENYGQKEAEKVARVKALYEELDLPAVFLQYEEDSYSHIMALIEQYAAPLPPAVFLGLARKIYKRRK

[8] = molecular target: T1, Geranylgeranyl pyrophosphate synthase (Homo sapiens); experiment: Inhibition of GGDPS in human K562 cells assessed as reduction Rab6 protein geranylgeranylation after 48 hrs by Western blotting in presence GGPP; assay type: cell-based; outline: as §3
K562 [9] = experiment: Inhibition of GGTase1 in human K562 cells assessed as reduction of Rap1a protein geranylgeranylation at 12.5 uM after 48 hrs by Western blotting; assay type: cell-based; outline: as §2
[10] = molecular target: T3, Farnesyl pyrophosphate synthase (Homo sapiens); experiment: Inhibition of FDPS in human K562 cells assessed as reduction Ras protein farnesylation after 48 hrs by Western blotting in presence of mevalonate and FPP; assay type: cell-based; outline: as §3
K562 [11] = experiment: Inhibition of GGTase1 in human K562 cells assessed as reduction of Rap1a protein geranylgeranylation after 48 hrs by Western blotting; assay type: cell-based; outline: as §2

Q: What does the source list for CC(C)=CCC/C(C)=C/CC(Cc1cccc(CC=C(C)C)c1)(P(=O)(O)O)P(=O)(O)O?
A: inhibition activity call (active/not active) [1]: Active; inhibition (K562 [2]): Active; IC50 [3]: 250 nM; inhibition [4]: inactive; inhibition (K562 [5]): Active; inhibition (K562 [6]): Active; inhibition [7]: inactive; inhibition [8]: inactive; Activity (K562 [9]): Active; inhibition [10]: Active

Q: Which results are given for CC[C@H](C)C(=O)O[C@H]1C[C@@H](C)C=C2C=C[C@H](C)[C@H](CC[C@@H]3C[C@@H](O)CC(=O)O3)[C@H]21?
A: inhibition (K562 [11]): Active; inhibition [10]: inactive

Q: With CC(C)=CCc1cccc(CC(P(=O)(O)O)P(=O)(O)O)c1 as the molecule, how does the “inhibition activity call (active/not active)” value [1] read?
A: inactive

Q: Which “inhibition activity call (active/not active)” value [1] does the source give for CC(C)=CCC/C(C)=C/CC(Cc1ccccc1)(P(=O)(O)O)P(=O)(O)O here?
A: Active

Q: For O=P(O)(O)C(Cc1ccccc1)P(=O)(O)O, which “inhibition activity call (active/not active)” value [1] is on record?
A: inactive

Q: How did the “inhibition activity call (active/not active)” value [1] turn out when CC(C)=CCC/C(C)=C/CC(Cc1cccnc1)(P(=O)(O)O)P(=O)(O)O was run?
A: Active

Q: How did the “inhibition activity call (active/not active)” value [1] turn out when CC(C)=CCC/C(C)=C/CC(Cc1ccc(CC=C(C)C)cc1)(P(=O)(O)O)P(=O)(O)O was run?
A: Active

Q: And the inhibition (K562 [2])?
A: Active

Q: And the IC50 [3]?
A: 800 nM

Q: What about the inhibition [4] of the same molecule?
A: inactive

Q: And the inhibition (K562 [5])?
A: Active

Q: What about the inhibition (K562 [6]) of the same molecule?
A: Active

Q: And the inhibition [7]?
A: inactive

Q: And the inhibition [8]?
A: inactive

Q: And the inhibition [10]?
A: Active

Q: CC(C)=CCc1ccc(CC(P(=O)(O)O)P(=O)(O)O)cc1 was tested. Which “inhibition activity call (active/not active)” value [1] did it give?
A: inactive
